HGIII-sPLA2 inh: Blocks human group III sPLA2 activity; AID 743126; Q9NZ20; inhibition, % at 12.2 µM; QFRET BODIPY PC-A2 liposome hydrolysis, fluorescence; 0.56% of 370,000 active;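 active means inhibition above mean plus 3 SD of compounds lying within the high and low control bounds, cut at about 19% in these data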;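 further: 0% = median of test compound wells and 100% = no enzyme DMSO wells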
PLC-gamma1 inh: PLC-gamma1 (human) inhibition, primary screen; 0.84% of 370,000 active; purified PLC-gamma1, fluorogenic substrate, fluorescence; inhibition, % at 12.2 µM; P19174; in the data active means inhibition above about 9.5%
PLC-beta3 inh: blocks human PLC-beta3 enzyme activity. inhibition, % at 12.2 µM. Purified PLC-beta3, fluorogenic substrate, fluorescence. AID 720704. Q01970. 0.18% of 370,000 active; in the data active means inhibition above about 11%;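 further: 0% = median of compound wells on plate and 100% = full blocker control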
proCasp7 act: counter-screen for procaspase-3 activators: activators of human procaspase-7 | P55210 | recombinant procaspase-7, Ac-DEVD-pNA absorbance 405 nm; D23A/D198A/D206A triple mutant, cannot self-cleave; scale: DMSO 0, 5 µM enzyme 100 | activation, % at 8.5 µM | 0.093% of 330,000 active;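 active means percent activation above the screen-wide mean plus 3 SD, cut at about 25% in these data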
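Test system: Procaspase-7 triple mutant (PC-7 D3A). Also added: Ac-DEVD-pNA substrate, 400 µM as added. Schedule: 1 h enzyme–compound preincubation and 2 h substrate reaction, both 25 °C. Signal: p-Nitroaniline absorbance at 405 nm, read at 0 and 120 min. Control set: low DMSO alone, high DMSO plus 5 µM PC-7.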
procasp3 activ: activates human procaspase-3; AID 463141; recombinant procaspase-3 D3A, Ac-DEVD-pNA absorbance 405 nm; activation, % at 8.5 µM; 0.11% of 330,000 active;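 active means activation above the mean of all tested compounds plus 3 SD, cut at about 21% in these data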;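 further: 0% = DMSO alone and 100% = DMSO wells spiked with extra 5 µM PC-3 D3A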
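Compound: 8.5 µM single point, 0.8% DMSO / Material: Autoprocessing-dead procaspase-3 D3A mutant enzyme / Timing: 1 h preincubation plus 2 h reaction at 25 °C / Medium: Zinc-free HEPES/NaCl buffer with 0.01% Triton X-100 at pH 7.4 / Technique: 405 nm absorbance of p-nitroaniline, reads at 0 and 120 min / Repeats: one well per compound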
sPLA2 confirm: human GIII-sPLA2 inhibition, confirmation; 34% of 2,000 active; recombinant hGIII-sPLA2, BODIPY PC-A2 QFRET fluorescence; shares compounds with HGIII-sPLA2 inh; inhibition, % at 12.2 µM;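 active means mean inhibition across triplicates above the hit cutoff set in the earlier primary screen, cut at about 19% in these data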;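 further: 0% = enzyme with DMSO and 100% = DMSO wells lacking enzyme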
BODIPY interf: 535nm fluorescence interference, HGIII-sPLA2 counter-screen. shares compounds with HGIII-sPLA2 inh. BODIPY FL product fluorescence interference, QFRET. inhibition, % at 12.2 µM. 8.5% of 2,000 active;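 active means average inhibition above the solvent-only control mean plus 3 SD, cut at about 6% in these data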;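 further: 0% = DMSO with substrate plus product and 100% = DMSO with substrate alone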
BODIPY interf DR: interferes with 535nm fluorescence in dose response counter-screen; BODIPY FL product fluorescence interference, cell-free; IC50, µM; 240 tested, under 10 active; shares compounds with HGIII-sPLA2 inh;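 active means IC50 at or below 10 µM; inactive means IC50 above 10 µM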
An asterisk follows results filed as active. Rows were chosen to be rich in hits. Some 1.6% of all compounds tested hit in one or more screens of this group.

What do the screens show for `COc1ccccc1Cc1c(-c2ccc(Cl)cc2)nc2ccc(Br)cn12`?
HGIII-sPLA2 inh: -16.6; PLC-gamma1 inh: -9.3; PLC-beta3 inh: -11.6

Results for CN1CCN(NC(=O)c2cccc(Br)c2)CC1 ?
HGIII-sPLA2 inh: 21.2*; PLC-gamma1 inh: 6.2; PLC-beta3 inh: -3.4; proCasp7 act: 8.6; procasp3 activ: 11.7; sPLA2 confirm: 2.1; BODIPY interf: -1.6

How did C[C@H]1[C@@H](OC(=O)Nc2ccc(C#N)cc2)CC[C@@]23CCCN2C(=O)CCC[C@@H]13 do in these assays?
HGIII-sPLA2 inh: 3.5; PLC-gamma1 inh: 1.2; PLC-beta3 inh: 5.5

How did Cc1onc(-c2ccccc2)c1C(=O)NC(=S)NNC(=O)c1ccccc1O do in these assays?
HGIII-sPLA2 inh: 42.3*; PLC-gamma1 inh: -5.2; PLC-beta3 inh: -4.1; proCasp7 act: -7.7; procasp3 activ: -2.6; sPLA2 confirm: 34.2*; BODIPY interf: 1.1; BODIPY interf DR: >122

What do the screens show for `CCCCNC(=S)Nc1ccc2nc3n(c(=O)c2c1)CCCCC3`?
HGIII-sPLA2 inh: 18.3; PLC-gamma1 inh: 1.5; PLC-beta3 inh: -0.4; proCasp7 act: -6.3; procasp3 activ: -1.7

Results for CN(c1ccc(C(=O)Nc2ccc(Cl)cn2)cc1)S(=O)(=O)c1ccccc1 ?
HGIII-sPLA2 inh: -14.5; PLC-gamma1 inh: -0.2; PLC-beta3 inh: -8.9; proCasp7 act: 13.6; procasp3 activ: -6.2

Results for C[n+]1cc2c3c(ccc2c2ccc4cc5c(cc4c21)OCO5)OCO3 ?
HGIII-sPLA2 inh: 47.7*; PLC-gamma1 inh: -37.3; PLC-beta3 inh: -48.8; sPLA2 confirm: 45.7*; BODIPY interf: -2.9; BODIPY interf DR: >122

How did N#CCC[C@H]1CC[C@]2(CCCN(S(=O)(=O)c3ccccc3)C2)O1 do in these assays?
HGIII-sPLA2 inh: 19.5*; PLC-gamma1 inh: 3.7; PLC-beta3 inh: -0.8; sPLA2 confirm: 1.5; BODIPY interf: -6.2

Results for Oc1c(N=Nc2ccccn2)ccc2ccccc12 ?
HGIII-sPLA2 inh: 21.9*; PLC-gamma1 inh: 0.8; PLC-beta3 inh: 0.6; proCasp7 act: -4.8; procasp3 activ: -3.3; sPLA2 confirm: 53.9*; BODIPY interf: 12.8*

Results for COc1ccc(NC(=O)CN(C)C(=O)C2=NN(c3ccccc3)C(=O)CC2)cc1 ?
HGIII-sPLA2 inh: 9.3; PLC-gamma1 inh: 0.2; PLC-beta3 inh: -8.2; proCasp7 act: 12.8; procasp3 activ: 7.9

What do the screens show for `COc1cc(NS(=O)(=O)c2cc(NC(C)=O)ccc2OC)c(OC)cc1NC(=O)c1ccccc1`?
HGIII-sPLA2 inh: -0.8; PLC-gamma1 inh: -3.0; PLC-beta3 inh: -7.0

What do the screens show for `CC(C1CC2CCC1C2)N1CC(O)=C(c2nc3ccccc3[nH]2)C1=N` (stereo unspecified)?
HGIII-sPLA2 inh: 27.6*; PLC-gamma1 inh: -20.7; PLC-beta3 inh: -33.4; proCasp7 act: 9.6; procasp3 activ: 6.4; sPLA2 confirm: 20.7*; BODIPY interf: -3.6

What do the screens show for `CC(=O)Nc1ccc(C(=O)CS(=O)(=O)c2ccc(C)cc2)cc1`?
HGIII-sPLA2 inh: -20.5; PLC-gamma1 inh: -0.1; PLC-beta3 inh: 0.5; proCasp7 act: -5.1; procasp3 activ: 2.8

What do the screens show for `O=C(CCCn1c(=S)[nH]c2ccccc2c1=O)NCCSCc1ccccc1`?
HGIII-sPLA2 inh: 0.7; PLC-gamma1 inh: -1.6; PLC-beta3 inh: -1.6; proCasp7 act: 2.7; procasp3 activ: 8.7

Results for COC(=O)c1sccc1NC(=S)Nc1cccc(F)c1 ?
HGIII-sPLA2 inh: 19.3*; PLC-gamma1 inh: 2.7; PLC-beta3 inh: -5.0; proCasp7 act: 3.9; procasp3 activ: -3.8; sPLA2 confirm: 5.4; BODIPY interf: 1.3

Results for COc1ccc(C2(C(=O)Nc3ccc(OC)cc3OC)CCCC2)cc1 ?
HGIII-sPLA2 inh: 2.3; PLC-gamma1 inh: 1.9; PLC-beta3 inh: 4.3; proCasp7 act: 0.5; procasp3 activ: -0.2

Results for N#Cc1cccc(NC(=O)O[C@@H]2CC[C@@]34CCCN3C(=O)CCC[C@H]4C2)c1 ?
HGIII-sPLA2 inh: 0.7; PLC-gamma1 inh: -2.0; PLC-beta3 inh: 2.8

What do the screens show for `COc1ccc(NC(=S)NC(NC(=O)c2ccccc2Cl)C(Cl)(Cl)Cl)c([N+](=O)[O-])c1` (stereo unspecified)?
HGIII-sPLA2 inh: 27.7*; PLC-gamma1 inh: 5.4; PLC-beta3 inh: -0.1; proCasp7 act: 0.2; procasp3 activ: 3.4; sPLA2 confirm: 34.6*; BODIPY interf: 7.2*

How did S=C(NCCc1ccccc1)N/N=C/c1cccs1 do in these assays?
HGIII-sPLA2 inh: 20.0*; PLC-gamma1 inh: 7.4; PLC-beta3 inh: -8.0; proCasp7 act: -5.5; procasp3 activ: -7.9; sPLA2 confirm: 20.3*; BODIPY interf: -0.7

What do the screens show for `Cc1ccc(S(=O)(=O)N2C[C@@H](C)[C@]3(C2)[C@H](O)[C@H](OC(=O)Nc2c(C)noc2C)C[C@H]2C(=O)N(c4ccccc4)C(=O)[C@H]23)cc1`?
HGIII-sPLA2 inh: -11.3; PLC-gamma1 inh: -1.9; PLC-beta3 inh: 2.2

What do the screens show for `COc1ccc(N2CCN(C(c3cccs3)C(C)NC(=O)c3ccc4c(c3)OCO4)CC2)cc1` (stereo unspecified)?
HGIII-sPLA2 inh: 21.5*; PLC-gamma1 inh: 4.3; PLC-beta3 inh: -6.0; proCasp7 act: 1.7; procasp3 activ: -2.8; sPLA2 confirm: 1.9; BODIPY interf: -13.8

Results for N#C/C(=C\c1ccc2c(c1)OCCO2)C(=O)NC1CCCCC1 ?
HGIII-sPLA2 inh: 24.1*; PLC-gamma1 inh: 0.5; PLC-beta3 inh: 2.5; proCasp7 act: -1.8; procasp3 activ: 7.0; sPLA2 confirm: 1.1; BODIPY interf: -10.6

Results for CN(Cc1ccccc1)C(=O)c1c[nH]c2ccc(S(=O)(=O)N3CCOCC3)cc2c1=O ?
HGIII-sPLA2 inh: 19.6*; PLC-gamma1 inh: -17.2; PLC-beta3 inh: -28.9; proCasp7 act: -0.3; procasp3 activ: -2.3; sPLA2 confirm: -4.3; BODIPY interf: -5.6

Results for CN(C)c1ccc(N=Cc2nc(-c3ccccc3)oc2OC(=O)c2cccc(Cl)c2)cc1 ?
HGIII-sPLA2 inh: 21.7*; PLC-gamma1 inh: -10.0; PLC-beta3 inh: -7.2; proCasp7 act: 3.0; procasp3 activ: -4.2; sPLA2 confirm: 8.3; BODIPY interf: -3.8

What do the screens show for `O=c1c(-c2n[nH]c(=S)n2-c2ccccc2)cccn1Cc1cccc(Cl)c1`?
HGIII-sPLA2 inh: 21.6*; PLC-gamma1 inh: -8.8; PLC-beta3 inh: -15.5; proCasp7 act: -6.5; procasp3 activ: -10.2; sPLA2 confirm: 21.6*; BODIPY interf: -0.5
